Measurements published in publication PMC6008205 (Journal of controlled release : official journal of the …, 2018).

Legend:
[1] = Dynamic light scattering particle size and PDI of CSPNs; assay type: physicochemical; details: DLS in ultrapure water, peptide nanodrills 0.4 mM, triplicate
Summary of the method: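 Nanodrills formed spontaneously on vortexing peptide in ultrapure water or PBS pH 7.4. They were measured at 0.4 mM by dynamic light scattering in a quartz cuvette after 2 min equilibration. Measurements were done in triplicate and reported as arithmetic mean ± standard deviation.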

[2] = ANS spectrofluorimetric analysis of hydrophobic regions; assay type: physicochemical; details: ANS 0.2 µM, CSPNs 2–16 µM, excitation 356 nm; relative to 2F-RT
Summary of the method: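 Test peptides were dissolved in water at 2–16 µM, and the ANS probe was added at 0.2 µM. Spectra were read on a fluorescence microplate reader at ambient temperature, with excitation at 356 nm and emission scanned from 380–600 nm. All measurements were done in triplicate and reported as arithmetic mean ± standard deviation.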

[3] = Tapping mode AFM analysis of nanodrill size and mechanical stability; details: tapping mode AFM on mica under water, 400 µM peptide solution

FFF--(RADA)2-Tat [3F-RT]
PDI [1]: 0.434 | Mean ANS fluorescence intensity compared to 2F-RT [2]: five-fold increase | Aspect ratio by AFM [3]: 6.2±3.9 | Nanodrill size (length) by AFM [3]: 105±67 nm
